Assay results from publication PMC4084507 (Chembiochem : a European journal of chemical biology, 2014).
Where two headings read alike, the source gives them in different places.

What was measured:
AtsB = AtsB (Mycobacterium tuberculosis, UniProt O65931); conditions: 10 µM probe, 7-8 min; native gel-resolved lysate
Helix pomatia sulfatase [1] = assay: fluorogenic hydrolysis assay; type: biochemical; conditions: read-out: Helix pomatia ^[b]; potassium acetate buffer pH 5.0, 37 °C
Summary of the method: (§1)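 Commercial Helix pomatia sulfatase was incubated with the fluorogenic sulfate substrate in potassium acetate buffer (pH 5.0) at 37 °C. Formation of the released fluorophore was monitored over time. Substrate-only reactions without enzyme served as the background control. KM and Vmax (pmoles/sec) were derived from the kinetics, and Vmax/KM was calculated from them.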

Helix pomatia sulfatase [2] = assay: fluorogenic hydrolysis assay; type: biochemical; conditions: read-out: Helix pomatia ^[b]; potassium acetate buffer pH 5.0, 37 °C; remark: listed apart in the source
Summary of the method: as §1

For `CC1(C)C2=C(Cl)C(=O)C(Cl)=CC2=Nc2ccc(OS(=O)(=O)O)cc21` [DDAO-sulfate], the “in-gel fluorescence after native gel of lysate” value (AtsB) was “AtsB can hydrolyze both RS and DDAO-sulfate, but not MFS”.

For `COc1ccc2c(c1)Oc1cc(OS(=O)(=O)O)ccc1C21OC(=O)c2ccccc21` (stereo not shown) [MFS], the Km (Helix pomatia sulfatase [1]) was 24.8 ± 2.2 µM.

`O=c1ccc2nc3ccc(OS(=O)(=O)O)cc3oc-2c1` [RS] was tested, and the Km (Helix pomatia sulfatase [2]) was 17.5 ± 0.9 µM and the “in-gel fluorescence after native gel of lysate” value (AtsB) was “AtsB can hydrolyze both RS and DDAO-sulfate, but not MFS”.
